≈ marks a conversion by molar mass, not a printed value.
Tests used:
Format in all cases: functional
[1] = test system: Mycobacterium tuberculosis; experiment: Antimycobacterial activity against Mycobacterium tuberculosis H37Rv ATCC 27294 after 5 to 8 days by microplate alamar blue assay
[2] = test system: Mycobacterium tuberculosis; experiment: Growth inhibition of Mycobacterium tuberculosis H37Rv ATCC 27294 after 5 to 8 days by microplate alamar blue assay
[3] = test system: Mycobacterium tuberculosis; experiment: Antimycobacterial activity against Mycobacterium tuberculosis
How it was run: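 Radiometric BACTEC 460 assay in 7H12 broth (BACTEC-12B, 4 mL) with M. tuberculosis H37Rv ATCC 27294. Inoculum came from 7H9/glycerol/0.05% Tween 80 cultures at OD550 0.45–0.55, diluted to reach GI 999 in five days. Compounds were from 1 mg/mL DMSO stocks, with DMSO controls. GI was read daily at 37 °C, 5–8 days. % inhibition = [1 − (GI test/GI control)] × 100. MIC was set against a 1:100 diluted control.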

[4] = Mycobacterium tuberculosis, H37Rv ATCC 27294

SMILES	MIC99 [1, 4]	growth inhibition (GI) [2]	MIC97 [1]	MIC95 [1, 4]	MIC [3]
CC(=O)c1c(C)[nH]c(C(=O)N/N=C/c2ccc([N+](=O)[O-])cc2)c1C	< 6.25 mg/L	32%			
O=C1Nc2c(cccc2[N+](=O)[O-])C(=O)/C1=N/Nc1ccc(Cl)cc1	< 6.25 mg/L	61%			
CC(=O)c1c(C)[nH]c(C(=O)N/N=C/c2cccc([N+](=O)[O-])c2)c1C	< 6.25 mg/L	18%			
O=C1Nc2ccc(Cl)cc2C(=O)/C1=N/Nc1ccc(Cl)cc1	< 6.25 mg/L	98%			
O=C1Nc2c(cccc2[N+](=O)[O-])C(=O)/C1=N/Nc1cccc(Cl)c1	< 6.25 mg/L	82%			
O=C1Nc2c(cccc2[N+](=O)[O-])C(=O)/C1=N/Nc1ccc(Cl)c(Cl)c1	< 6.25 mg/L	79%			
Cc1cccc(N/N=C2\C(=O)Nc3c(cccc3[N+](=O)[O-])C2=O)c1	< 6.25 mg/L	95%			
CC(=O)c1c(C)[nH]c(C(=O)N/N=C/c2ccc(N(C)C)cc2)c1C	< 6.25 mg/L	18%			
Cc1ccccc1N/N=C1\C(=O)Oc2ccc(-c3ccccc3)cc2C1=O	< 6.25 mg/L	17%			
O=C1Nc2c(cccc2[N+](=O)[O-])C(=O)/C1=N/Nc1ccccc1[N+](=O)[O-]	< 6.25 mg/L	80%			
CN1C(=O)/C(=N\Nc2ccccc2[N+](=O)[O-])C(=O)c2ccccc21	< 6.25 mg/L	94%			
O=C1Nc2c(cccc2[N+](=O)[O-])C(=O)/C1=N/Nc1cccc([N+](=O)[O-])c1	< 6.25 mg/L	60%			
CO[C@H]1/C=C/O[C@@]2(C)Oc3c(C)c(O)c4c(O)c(c(/C=N/N5CCN(C)CC5)c(O)c4c3C2=O)NC(=O)/C(C)=C\C=C\[C@H](C)[C@H](O)[C@@H](C)[C@@H](O)[C@@H](C)[C@H](OC(C)=O)[C@@H]1C [RIFAMPIN]			0.015 mg/L (≈ 0.0182 µM)	0.25 mg/L (≈ 0.304 µM)	
CC(=O)c1c(C)[nH]c(C(=O)N/N=C/c2ccc(C)cc2)c1C	< 6.25 mg/L	92%			
Cc1cccc(N/N=C2\C(=O)Oc3ccc(-c4ccccc4)cc3C2=O)c1	< 6.25 mg/L	23%			
O=C1Oc2ccc(-c3ccccc3)cc2C(=O)/C1=N/Nc1ccccc1[N+](=O)[O-]	< 6.25 mg/L	25%			
O=C1Oc2ccc(-c3ccccc3)cc2C(=O)/C1=N/Nc1c(Cl)cccc1Cl	< 6.25 mg/L	23%			
O=C1Oc2ccc(-c3ccccc3)cc2C(=O)/C1=N/Nc1ccc(F)cc1	< 6.25 mg/L	18%			

SMILES	MIC99 [1, 4]	growth inhibition (GI) [2]	MIC97 [1]	MIC95 [1, 4]	MIC [3]
O=C1Oc2ccc3ccccc3c2C(=O)/C1=N/Nc1ccccc1	< 6.25 mg/L	62%			
O=C1Oc2ccc3ccccc3c2C(=O)/C1=N/Nc1ccc(Cl)cc1	< 6.25 mg/L	88%			
Cc1cccc(N/N=C2\C(=O)Oc3ccc4ccccc4c3C2=O)c1C	< 6.25 mg/L	64%			
Cc1cc(C)cc(N/N=C2\C(=O)Oc3ccc4ccccc4c3C2=O)c1	< 6.25 mg/L	58%			
COc1ccc(N/N=C2\C(=O)Oc3ccc4ccccc4c3C2=O)cc1	< 6.25 mg/L	55%			
O=C1Nc2cc([N+](=O)[O-])ccc2C(=O)/C1=N/Nc1ccc(Br)cc1	< 6.25 mg/L	100%			
O=C1Nc2ccccc2C(=O)/C1=N/Nc1ccccc1	< 6.25 mg/L	97%			
O=C1Nc2cc([N+](=O)[O-])ccc2C(=O)/C1=N/Nc1ccccc1-c1ccccc1	< 6.25 mg/L	100%			
O=C1Nc2ccc(Cl)cc2C(=O)/C1=N/Nc1ccccc1[N+](=O)[O-]	< 6.25 mg/L	64%			
CCCc1cc(=O)oc2c3c(c4c(c12)OC(C)(C)C=C4)O[C@H](C)[C@@H](C)[C@@H]3O [CALANOLIDE A]					3.13 mg/L (≈ 8.45 µM)
Cc1c(Cl)cccc1N/N=C1\C(=O)Nc2cc([N+](=O)[O-])ccc2C1=O	< 6.25 mg/L	98%			
O=C1Nc2c(ccc(Cl)c2Cl)C(=O)/C1=N/Nc1ccc([N+](=O)[O-])cc1	< 6.25 mg/L	89%			
Cc1cccc(N/N=C2\C(=O)Nc3cc(Cl)ccc3C2=O)c1	< 6.25 mg/L	70%			
O=C1Oc2ccc3ccccc3c2C(=O)/C1=N/Nc1ccc([N+](=O)[O-])cc1	< 6.25 mg/L	94%			
CC(=O)c1c(C)[nH]c(C(=O)N/N=C/c2cccc(Cl)c2)c1C	< 6.25 mg/L	29%			
O=C1Nc2c(ccc(Cl)c2Cl)C(=O)/C1=N/Nc1ccccc1	< 6.25 mg/L	85%			
O=C1Oc2ccc(-c3ccccc3)cc2C(=O)/C1=N/Nc1cccc(F)c1Cl	< 6.25 mg/L	19%			
O=C1Nc2cc([N+](=O)[O-])ccc2C(=O)/C1=N/Nc1ccc(Cl)c(F)c1	< 6.25 mg/L	70%			

Source: ChEMBL document CHEMBL1806474, “Diversity oriented design of various hydrazides and their in vitro evaluation against Mycobacterium tuberculosis H37Rv strains” (2011)
